The source of these data is paper PMC12370974 (Nature Communications, 2025).

Residue numbers refer to the chain shown, from its start. Peptide text beside a SMILES is read from it.

Assay [1] addresses full-length (FL) PRT1 wild-type (WT), PROTEOLYSIS1 of Arabidopsis thaliana (Arabidopsis thaliana) (UniProt Q8LBL5). The assay is described as follows: ITC.
The next assay concerns the target T1, FL PRT1^Y317A (Arabidopsis thaliana, UniProt Q8LBL5, Y317A).
T1 sequence (Q8LBL5 1-410 Y317A): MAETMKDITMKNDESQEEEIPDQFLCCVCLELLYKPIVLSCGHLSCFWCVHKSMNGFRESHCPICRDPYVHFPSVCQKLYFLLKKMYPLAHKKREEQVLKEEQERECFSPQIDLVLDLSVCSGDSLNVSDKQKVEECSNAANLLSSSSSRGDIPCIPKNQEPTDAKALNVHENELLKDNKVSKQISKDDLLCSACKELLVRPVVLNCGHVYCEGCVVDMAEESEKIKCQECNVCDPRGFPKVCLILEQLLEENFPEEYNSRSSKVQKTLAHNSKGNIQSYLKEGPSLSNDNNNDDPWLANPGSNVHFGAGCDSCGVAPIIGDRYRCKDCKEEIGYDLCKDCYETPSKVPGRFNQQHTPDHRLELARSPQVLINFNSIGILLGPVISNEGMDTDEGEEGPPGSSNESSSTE
The assay is described as follows: ITC binding of N-degron peptides to full-length PRT1 Y317A mutant. The conditions noted are these: 25 °C, ITC buffer pH 7.5, one-site model. In short, it runs like this: (§1)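 Full-length PRT1 (wild type or point mutant) was expressed in E. coli BL21(DE3) with ZnSO4 and purified by Ni-NTA, TEV cleavage of the His6 tag and size exclusion into ITC buffer (50 mM Tris-HCl pH 7.5, 150 mM NaCl, 1 mM TCEP). Protein was at 45~55 μM and synthetic N-degron peptide at ~550 μM in the same buffer, with 19 injections at 25 °C. Data were fitted to a one-site model, with at least three runs.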

Another assay deals with T2, FL PRT1^I333A (Arabidopsis thaliana, UniProt Q8LBL5, I333A).
T2 sequence (Q8LBL5 1-410 I333A): T1 sequence (Q8LBL5 1-410 Y317A) with A317Y, I333A
The assay is described as follows: ITC binding of N-degron peptides to full-length PRT1 I333A mutant. The conditions noted are these: 25 °C, ITC buffer pH 7.5, one-site model. An outline of the steps: as §1

Assay [2] addresses FL PRT1 I333A mutant (Arabidopsis thaliana) (UniProt Q8LBL5). The assay is described as follows: ITC. (In general: Isothermal titration calorimetry measures the heat released or taken up as one component is titrated into another.)
Assay [3] has as its target FL PRT1 Y317A mutant (Arabidopsis thaliana) (UniProt Q8LBL5). The assay is described as follows: ITC.
Assay [4] deals with RING2 domain of PRT1, wild type (Arabidopsis thaliana). As to the kind of experiment: SEC-MALS. (In general: Size exclusion chromatography separates by hydrodynamic size, large species first.)
In the next assay the target is T3, FL PRT1^WT (Arabidopsis thaliana, UniProt Q8LBL5).
T3 sequence (Q8LBL5 1-410): T1 sequence (Q8LBL5 1-410 Y317A) with A317Y
As to the kind of experiment: ITC binding of N-degron peptides to full-length PRT1 wild-type. In short, it runs like this:
as §1

For the next assay, the target named is T4, PRT1^ZZ (Arabidopsis thaliana, UniProt Q8LBL5).
T4 sequence (Q8LBL5 308-365): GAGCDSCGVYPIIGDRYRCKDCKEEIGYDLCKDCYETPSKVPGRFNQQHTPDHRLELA
As to the kind of experiment: ITC binding of N-degron peptide to the ZZ domain of PRT1. An outline of the steps: (§2)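 The PRT1 truncation was expressed in E. coli as a bRIP-tag fusion and purified by Ni-NTA, Blue affinity chromatography and size exclusion into ITC buffer (50 mM Tris-HCl pH 7.5, 150 mM NaCl, 1 mM TCEP). Protein was at 45~55 μM and synthetic N-degron peptide at ~550 μM in the same buffer, with 19 injections at 25 °C. Data were fitted to a one-site model, with at least three runs.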

Assay [5] deals with T5, ZZ domain-deleted RING domains (RING1 + RING2) of PRT1 (Arabidopsis thaliana, UniProt Q8LBL5).
T5 sequence (Q8LBL5 1-273): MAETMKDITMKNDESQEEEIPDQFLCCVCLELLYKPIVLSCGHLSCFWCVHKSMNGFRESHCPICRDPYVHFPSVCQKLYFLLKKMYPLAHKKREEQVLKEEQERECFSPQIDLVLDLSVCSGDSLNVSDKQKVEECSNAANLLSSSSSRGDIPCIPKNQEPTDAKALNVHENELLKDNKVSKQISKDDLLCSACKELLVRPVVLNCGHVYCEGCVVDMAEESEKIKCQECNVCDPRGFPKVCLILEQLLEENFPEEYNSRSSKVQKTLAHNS
The assay is described as follows: ITC binding of N-degron peptide to ZZ domain-deleted PRT1. The conditions noted are these: 25 °C, ITC buffer pH 7.5, RIP-RING (1-273). In short, it runs like this:
as §2

Another assay deals with T6, FL PRT1^Y317A/I333A (Arabidopsis thaliana, UniProt Q8LBL5, I333A/Y317A).
T6 sequence (Q8LBL5 1-410 Y317A/I333A): T1 sequence (Q8LBL5 1-410 Y317A) with I333A
The assay is described as follows: ITC binding of N-degron peptide to full-length PRT1 Y317A/I333A double mutant. To be noted: 25 °C, ITC buffer pH 7.5, FL PRT1 Y317A/I333A double mutation. An outline of the steps:
as §1

What is called Kd is the equilibrium constant for the complex coming apart. A low value points to higher affinity. In the case of YAA peptide, in [1], the Kd was 23.3 µM.

For the molecule `C[C@H](NC(=O)[C@H](CCCCN)NC(=O)[C@@H](N)Cc1ccc(O)cc1)C(=O)O` [YKA] (H-Tyr-Lys-Ala-OH), the “dissociation constant (KD), binding affinity” value on FL PRT1^Y317A and on FL PRT1^I333A was “not bound” in each case.

Regarding Tyr N-degron peptide (Tyr-Lys-Phe), the figures for the Kd in assay [2] and in assay [3] were 13.7 µM and 41.3 µM, respectively.

Broadly, the stoichiometry N is a count of units in the complex or per binding partner. Regarding “RING2 domain of PRT1, wild type (domain or fragment)”, the stoichiometry N in [4] turned out to be 2.

On to `C[C@H](NC(=O)[C@H](C)NC(=O)[C@@H](N)Cc1ccccc1)C(=O)O` [FAA] (H-Phe-Ala-Ala-OH), for which the Kd at FL PRT1^WT was determined as 5.45 ± 0.212 µM.

As to `C[C@H](NC(=O)[C@H](C)NC(=O)[C@@H](N)Cc1c[nH]c2ccccc12)C(=O)O` [WAA] (H-Trp-Ala-Ala-OH), the affinity at FL PRT1^WT, expressed as Kd, was 2.85 ± 0.164 µM.

`NCCCC[C@H](NC(=O)[C@@H](N)Cc1ccc(O)cc1)C(=O)N[C@@H](Cc1ccccc1)C(=O)O` [YKF, Tyr-Lys-Phe] (H-Tyr-Lys-Phe-OH) registered a Kd on PRT1^ZZ of 10.1 µM. In addition, the “binding affinity (KD)” value in assay [5] was “no binding affinity was detected”. Further, on FL PRT1^Y317A/I333A, the “dissociation constant (KD), binding affinity” value was “considerably low affinity”.
